Results as given in ChEMBL document CHEMBL4354800, “Amphiphilic nebramine-based hybrids Rescue legacy antibiotics from intrinsic resistance in multidrug-resistant Gram-negative bacilli” (Eur J Med Chem, 2019).

Key:
Format in all cases: functional
Pseudomonas aeruginosa [1] = assay: Antimicrobial activity against XDR Pseudomonas aeruginosa isolate PA264 infected in Galleria mellonella larvae assessed as survival rate at 25 mg/kg co-administered with 25 mg/kg rifampicin at 2 hrs post-inoculation measured after 24 hrs relative to control
Procedure, shortened: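 G. mellonella larvae were injected with ~5 CFU of P. aeruginosa PA264 (10 µL of 5 × 10^2 CFU/mL in PBS) and held 2 h at 37 °C. A single 10 µL injection followed: monotherapy or rifampicin + compound (25+25, 50+50 or 75+75 mg/kg), with PBS as control. Larvae kept at 37 °C were scored every 6 h to 24 h; dead = no response to touch. n = 30 (two runs of 15); Kaplan-Meier.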

Enterobacter cloacae = assay: Potentiation of minocycline-induced antibacterial activity against Enterobacter cloacae 117029 assessed as fold reduction in minocycline MIC at 4.1 uM incubated for 18 hrs by broth dilution method
Procedure, shortened: (§1)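 Antibiotic MIC determined by CLSI broth microdilution (MHB, 5 × 10^5 CFU/mL, 18 h, 37 °C), once alone and once with a fixed concentration of the adjuvant. Potentiation is the ratio of the antibiotic MIC alone to its MIC in the presence of the adjuvant.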

Pseudomonas aeruginosa [2] = assay: Potentiation of rifampicin-induced bactericidal activity in MDR/XDR Pseudomonas aeruginosa isolate PA259-96918 harboring GyrA T83I mutant assessed as complete eradication of bacteria at 4 ug/ml incubated for 4 hrs in presence of 1 to 4 ug/ml rifampicin by time kill curve assay
Procedure, shortened: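 Time-kill assay against XDR P. aeruginosa PA259. Overnight culture adjusted to 0.5 McFarland in saline, diluted 1:50 in LB. Incubated at 37 °C for 24 h with rifampicin and adjuvant, alone or combined at various concentrations. Aliquots taken at intervals, serially diluted in PBS and plated on LB agar. Colonies counted after 20 h at 37 °C. Untreated cells as control.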

Escherichia coli = assay: Potentiation of rifampicin-induced antibacterial activity against Escherichia coli 94474 assessed as fold reduction in rifampicin MIC at 4.1 uM incubated for 18 hrs by broth dilution method
Procedure, shortened: (§2)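 CLSI broth microdilution. Overnight cultures were set to 0.5 McFarland in saline, diluted 1:50 in Mueller-Hinton broth to a final 5 × 10^5 CFU/mL, and incubated 18 h at 37 °C against 2-fold antibiotic dilutions. A fixed adjuvant level was present throughout. MIC = lowest concentration with no visible turbidity, confirmed at 590 nm. Potentiation = fold drop in antibiotic MIC versus antibiotic alone.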

Klebsiella pneumoniae = assay: Potentiation of rifampicin-induced antibacterial activity against Klebsiella pneumoniae 116381 assessed as fold reduction in rifampicin MIC at 4.1 uM incubated for 18 hrs by broth dilution method; procedure, shortened: as §1
Acinetobacter baumannii [3] = assay: Synergistic antibacterial activity against multidrug-resistant Acinetobacter baumannii AB92247 assessed as fractional inhibitory concentration index in presence of minocycline incubated for 18 hrs by broth dilution method
Pseudomonas aeruginosa [4] = assay: Potentiation of minocycline-induced antimicrobial activity against MDR/XDR Pseudomonas aeruginosa isolate PA262-101856 harboring GyrA Thr83Ile mutant assessed as minocycline MIC80 incubated for 18 hrs by broth microdilution method (reference value: 32 microg/ml); conditions: isolate PA262-101856, 18 h
Pseudomonas aeruginosa [5] = assay: Potentiation of minocycline-induced antibacterial activity against MDR/XDR Pseudomonas aeruginosa isolate 101885 harboring GyrA T83I mutant assessed as fold reduction in minocycline MIC at 7.5 uM incubated for 18 hrs by broth microdilution method
Pseudomonas aeruginosa [6] = assay: Potentiation of minocycline-induced antimicrobial activity against MDR/XDR Pseudomonas aeruginosa isolate 101243 devoid of GyrA Thr83Ile mutant assessed as minocycline MIC80 incubated for 18 hrs by broth microdilution method (reference value: 32 microg/ml); conditions: isolate 101243, 18 h
Acinetobacter baumannii [7] = assay: Synergistic antibacterial activity against multidrug-resistant Acinetobacter baumannii AB030 assessed as fractional inhibitory concentration index in presence of rifampicin incubated for 18 hrs by broth dilution method
Acinetobacter baumannii [8] = assay: Synergistic antibacterial activity against multidrug-resistant Acinetobacter baumannii AB027 assessed as fractional inhibitory concentration index in presence of rifampicin incubated for 18 hrs by broth dilution method
Pseudomonas aeruginosa [9] = assay: Potentiation of ciprofloxacin-induced antibacterial activity against MDR/XDR Pseudomonas aeruginosa isolate PA262-101856 harboring GyrA T83I mutant assessed as fold reduction in ciprofloxacin MIC at 7.5 uM incubated for 18 hrs by broth microdilution method
Acinetobacter baumannii [10] = assay: Potentiation of rifampicin-induced antibacterial activity against multidrug-resistant Acinetobacter baumannii AB031 assessed as fold reduction in rifampicin MIC at 7.5 uM incubated for 18 hrs by broth dilution method; procedure, shortened: as §2
Pseudomonas aeruginosa [11] = assay: Potentiation of ciprofloxacin-induced antibacterial activity against MDR/XDR Pseudomonas aeruginosa isolate 91433 devoid of GyrA T83I mutant assessed as fold reduction in ciprofloxacin MIC at 7.5 uM incubated for 18 hrs by broth microdilution method
Pseudomonas aeruginosa [12] = assay: Potentiation of minocycline-induced antimicrobial activity against MDR/XDR Pseudomonas aeruginosa isolate 91433 devoid of GyrA Thr83Ile mutant assessed as minocycline MIC80 incubated for 18 hrs by broth microdilution method (reference value: 32 microg/ml); conditions: isolate 91433, 18 h
Pseudomonas aeruginosa [13] = assay: Potentiation of rifampicin-induced antimicrobial activity against MDR/XDR Pseudomonas aeruginosa isolate 101885 harboring GyrA Thr83Ile mutant assessed as rifampicin MIC80 incubated for 18 hrs by broth microdilution method (reference value: 16 microg/ml); conditions: isolate 101885, 18 h
Acinetobacter baumannii [14] = assay: Synergistic antibacterial activity against multidrug-resistant Acinetobacter baumannii AB030 assessed as fractional inhibitory concentration index in presence of minocycline incubated for 18 hrs by broth dilution method
Pseudomonas aeruginosa [15] = assay: Potentiation of ciprofloxacin-induced antibacterial activity against MDR/XDR Pseudomonas aeruginosa isolate 100036 harboring GyrA T83I mutant assessed as fold reduction in ciprofloxacin MIC at 7.5 uM incubated for 18 hrs by broth microdilution method
Pseudomonas aeruginosa [16] = assay: Potentiation of rifampicin-induced antimicrobial activity against MDR/XDR Pseudomonas aeruginosa isolate 101885 harboring GyrA Thr83Ile mutant assessed as rifampicin MIC50 incubated for 18 hrs by broth microdilution method (reference value: 8 microg/ml); conditions: isolate 101885, 18 h
Pseudomonas aeruginosa [17] = assay: Potentiation of moxifloxacin-induced antibacterial activity against MDR/XDR Pseudomonas aeruginosa isolate PA260-97103 harboring GyrA T83I mutant assessed as fold reduction in moxifloxacin MIC at 9 uM incubated for 18 hrs by broth microdilution method; procedure, shortened: as §2
Pseudomonas aeruginosa [18] = assay: Potentiation of rifampicin-induced antibacterial activity against wild type Pseudomonas aeruginosa PAO1 assessed as fold reduction in rifampicin MIC at 9 uM incubated for 18 hrs by broth microdilution method; procedure, shortened: as §2
Pseudomonas aeruginosa [19] = assay: Potentiation of moxifloxacin-induced antibacterial activity against MDR/XDR Pseudomonas aeruginosa isolate 101243 devoid of GyrA T83I mutant assessed as fold reduction in moxifloxacin MIC at 9 uM incubated for 18 hrs by broth microdilution method; procedure, shortened: as §2

In the case of `Cl.Cl.Cl.Cl.Cl.NC[C@H]1O[C@H](O[C@H]2[C@H](OCCCCCCCCCCCCN3CCN(c4cc5c(cc4F)c(=O)c(C(=O)O)cn5C4CC4)CC3)[C@@H](O)[C@H](N)C[C@@H]2N)[C@H](N)C[C@@H]1O`, the survival at 25 mg/kg (Pseudomonas aeruginosa [1]) is reported as 13%, the “fold change (FC)” value (Enterobacter cloacae) is reported as 16 and the Activity (Pseudomonas aeruginosa [2]) is reported as 100%. The “fold change (FC)” value (Escherichia coli) was 256, the “fold change (FC)” value (Klebsiella pneumoniae) was “>=128” and the “fractional inhibitory concentration index (FICI)” value (Acinetobacter baumannii [3]) was 0.531.
`COc1c(N2C[C@@H]3CCCN(CCCCCCCCCCCCO[C@@H]4[C@@H](O)[C@H](N)C[C@H](N)[C@H]4O[C@H]4O[C@H](CN)[C@@H](O)C[C@H]4N)[C@@H]3C2)c(F)cc2c(=O)c(C(=O)O)cn(C3CC3)c12.Cl.Cl.Cl.Cl.Cl` was tested, and the MIC80 (Pseudomonas aeruginosa [4]) was 1 µg/mL, the “fold change (FC)” value (Pseudomonas aeruginosa [5]) was 16 and the MIC80 (Pseudomonas aeruginosa [6]) was 1 µg/mL. For the same compound, the “fractional inhibitory concentration index (FICI)” value (Acinetobacter baumannii [7]) was 0.031 - 0.281, the “fractional inhibitory concentration index (FICI)” value (Acinetobacter baumannii [8]) was 0.031 - 0.047 and the “fold change (FC)” value (Pseudomonas aeruginosa [9]) was 4. The “fold change (FC)” value (Acinetobacter baumannii [10]) was 64, the “fold change (FC)” value (Pseudomonas aeruginosa [11]) was 16 and the MIC80 (Pseudomonas aeruginosa [12]) was 1 µg/mL. The MIC80 (Pseudomonas aeruginosa [13]) was 0.13 µg/mL, the “fractional inhibitory concentration index (FICI)” value (Acinetobacter baumannii [14]) was over 1 and the “fold change (FC)” value (Pseudomonas aeruginosa [15]) was 2. It also gave an MIC50 (Pseudomonas aeruginosa [16]) of 0.06 µg/mL.
For `Cl.Cl.Cl.Cl.Cl.Cl.NC[C@H]1O[C@H](O[C@H]2[C@H](OCCCCCCCCCCN3CCN(Cc4cccc5ccccc45)CC3)[C@@H](O)[C@H](N)C[C@@H]2N)[C@H](N)C[C@@H]1O`, the “fold change (FC)” value (Pseudomonas aeruginosa [17]) was 128, the “fold change (FC)” value (Pseudomonas aeruginosa [18]) was 256 and the “fold change (FC)” value (Pseudomonas aeruginosa [19]) was 8.
